The test system of series [1] is Trypanosoma brucei. As to the kind of experiment: Antiparasitic activity against bloodstream-form Trypanosoma brucei assessed as static in presence of 5% Co2 at < 5.6 uM incubated for 24 hrs by static-cidal assay. The series is classed as functional, organism-based.
The test system of series [2] is Trypanosoma brucei. As to the kind of experiment: Antiparasitic activity against bloodstream-form Trypanosoma brucei in presence of 5% Co2 incubated for 69 hrs followed by resazurin addition further incubated for 4 hrs. It is filed as functional, organism-based. (Resazurin is reduced to fluorescent resorufin, in cell work by metabolically active cells.)
The test system of series [3] is Trypanosoma brucei. The series is described as follows: Antiparasitic activity against bloodstream-stage Trypanosoma brucei measured after 73 hrs by resazurin assay. It is filed as functional, organism-based.
A short description of series [4]: Toxicity in mouse assessed as tolerability at 20 mg/kg, ip. The series is classed as organism-based. The following applies: in vivo.
The test system of series [5] is Trypanosoma brucei brucei. The series is described as follows: Antiparasitic activity against Trypanosoma brucei brucei S427 injected in NMRI mouse assessed as cure by measuring reduction in parasitemia at 10 mg/kg, ip twice daily for 4 days by stage I efficacy study. The series is classed as functional. More on the design: scale not given: the % may be the effect or the level left. Particulars: time 4 day. The method, boiled down:
(§1)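 Female NMRI mice (3–5 per group) infected IP with 1 × 10^4 bloodstream T. b. brucei S427 from cryopreserved stabilate diluted in Hanks' balanced salt solution with glucose. Dosed IP twice daily, days 3–6, in 5% DMSO/40% PEG400/55% water, 10 mL kg-1, prepared fresh daily. Parasitemia followed to day 30; untreated control group of three mice.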

Series [6] can be described thus: AUC in HRN mouse at 10 mg/kg, […] by UPLC-MS/MS analysis. The series is classed as ADME, organism-based. The arrangement: dose 10 mg/kg. Particulars: in vivo. In outline: (§2)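 Female NMRI or HRN mice (n = 3) given a single IP dose of 10 mg kg-1 free base in 5% DMSO/40% PEG400/55% water or 15% solutol/85% water, 10 mL kg-1. Blood sampled at 5, 15, 30 min and 1, 2, 4, 6, 8 h, diluted with two volumes of water, assayed by UPLC-MS/MS. PK parameters derived from the mean blood concentration–time curve.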

Series [7] is described as follows: Metabolic stability in CD1 mouse liver microsomes assessed as intrinsic clearance by UPLC-MS/MS analysis. It is filed as ADME. The method, boiled down: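 Compound at 0.5 μM incubated with female CD1 mouse liver microsomes (0.5 mg mL-1, 50 mM potassium phosphate pH 7.4). Reaction started with excess NADPH. Aliquots taken at 0, 3, 6, 9, 15, 30 min and quenched in acetonitrile with internal standard, then analysed by UPLC-MS/MS.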
In general terms: Liver microsomes are a subcellular fraction often used to study metabolism.

Series [8] can be described thus: Fraction unbound in NMRI mouse. The series is classed as ADME.
In series [9] the test system is Trypanosoma brucei brucei. The series is described as follows: Antiparasitic activity against Trypanosoma brucei brucei S427 injected in NMRI mouse assessed as cure by measuring reduction in parasitemia at 10 mg/kg, ip twice daily for 4 days measured upto 30 days by stage I efficacy study. It is filed as functional, organism-based. Particulars: time 4.0 day. In outline: as §1

Series [10] in a line: Cmax in NMRI mouse at 10 mg/kg, ip by UPLC-MS/MS analysis. The series is classed as ADME, organism-based. More on the design: dose 10 mg/kg, route ip. Particulars: in vivo. The method, boiled down: as §2
The nature of series [11]: Cmax in NMRI mouse at 10 mg/kg, po by UPLC-MS/MS analysis. The series is classed as ADME, organism-based. More on the design: dose 10 mg/kg, route po. Particulars: in vivo. The method, boiled down:
(§3)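 Oral gavage at 10 mg kg-1 free base in 10% DMSO/40% PEG400/50% water, 5 mL kg-1, to female NMRI mice (n = 3) or Sprague-Dawley rats. Blood drawn at 5, 15, 30 min and 1, 2, 4, 6, 8 h, mixed with two volumes of water, measured by UPLC-MS/MS. Parameters taken from the mean blood concentration–time curve.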

The nature of series [12]: Tmax in HRN mouse at 10 mg/kg, ip by UPLC-MS/MS analysis. The series is classed as ADME, organism-based. Particulars: in vivo. In outline: as §2
The nature of series [13]: Tmax in NMRI mouse at 10 mg/kg, po by UPLC-MS/MS analysis. It is filed as ADME, organism-based. The following applies: in vivo. In outline:
as §3

The nature of series [14]: Drug metabolism in mouse liver microsomes assessed as retention time of 4-hydroxycyclohexyl metabolite at 0.5 to 5 uM for 60 mins by LC-MS analysis. The series is classed as ADME, Microsome. Particulars: 1 h, dose 0.5-5 µM. The method, boiled down: (§4)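 Mouse liver microsomes incubated with compound at 0.5 and 5 μM for 60 min. Oxidized metabolites (m/z 354) detected and their retention times recorded by LC–MS.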

The nature of series [15]: Tmax in NMRI mouse at 10 mg/kg, ip by UPLC-MS/MS analysis. It is filed as ADME, organism-based. Particulars: in vivo. In outline: as §2
A short description of series [16]: Selectivity index, ratio of EC50 for human MRC-5 cells to EC50 for bloodstream-form Trypanosoma brucei. The following applies: read-out: Selectivity Index. The series is classed as toxicity.
A short description of series [17]: Cmax in HRN mouse at 10 mg/kg, ip by UPLC-MS/MS analysis. The series is classed as ADME, organism-based. The following applies: in vivo. The arrangement: dose 10 mg/kg, route ip. In outline: as §2
Series [18] in a line: Antiproliferative activity against human MRC5 cells in presence of 5% Co2 incubated for 69 hrs followed by resazurin addition further incubated for 4 hrs. The series is classed as toxicity, cell-based.
The nature of series [19]: AUC in NMRI mouse at 10 mg/kg, po by UPLC-MS/MS analysis. The arrangement: dose 10 mg/kg, route po. It is filed as ADME, organism-based. The following applies: in vivo. The method, boiled down:
as §3

A short description of series [20]: Fraction unbound in NMRI mouse brain stage 2 CNS model. The series is classed as ADME.
Series [21] in a line: Drug metabolism in mouse liver microsomes assessed as retention time of 3-hydroxycyclohexyl metabolite at 0.5 to 5 uM for 60 mins by LC-MS analysis. The following applies: 1 h, dose 0.5-5 µM. The series is classed as ADME, Microsome. The method, boiled down:
as §4

The nature of series [22]: Permeability across blood brain barrier in NMRI mouse stage 2 CNS model. The series is classed as ADME. Particulars: read-out: BBR. The method, boiled down: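 Female NMRI mice (n = 3) received a 10 mg kg-1 IV bolus in 15% solutol. At 30 min, under terminal isoflurane anesthesia, blood was taken by cardiac puncture and the brain removed. Both were quantified by UPLC-MS/MS; brain (ng g-1) divided by blood (ng mL-1) per mouse gives the brain:blood ratio.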

The nature of series [23]: AUC in NMRI mouse at 10 mg/kg, […] by UPLC-MS/MS analysis. It is filed as ADME, organism-based. More on the design: dose 10 mg/kg. Particulars: in vivo. The method, boiled down:
as §2

For series [24], the system named is Trypanosoma brucei. As to the kind of experiment: Antiparasitic activity against bloodstream-form Trypanosoma brucei assessed as cidal in presence of 5% Co2 at > 5.6 uM incubated for 24 hrs by static-cidal assay. The series is classed as functional, organism-based.
Series [25] in a line: Cmax in NMRI mouse at 50 mg/kg, ip by UPLC-MS/MS analysis. The series is classed as ADME, organism-based. More on the design: dose 50 mg/kg, route ip. The following applies: in vivo.
A short description of series [26]: AUC in NMRI mouse at 50 mg/kg, ip by UPLC-MS/MS analysis. The following applies: in vivo. The arrangement: dose 50 mg/kg, route ip. The series is classed as ADME, organism-based.
A short description of series [27]: Free Cmax in NMRI mouse at 50 mg/kg, ip by UPLC-MS/MS analysis. The following applies: in vivo. It is filed as ADME, organism-based.
Series [28] concerns Trypanosoma brucei brucei. As to the kind of experiment: Antiparasitic activity against Trypanosoma brucei brucei S427 injected in NMRI mouse assessed as cure by measuring reduction in parasitemia at 100 mg/kg, for 4 days by stage I efficacy study. Particulars: time 4.0 day.
A short description of series [29]: Tmax in NMRI mouse at 50 mg/kg, ip by UPLC-MS/MS analysis. It is filed as ADME, organism-based. The following applies: in vivo.
Series [30] deals with Trypanosoma brucei brucei. The series is described as follows: Antiparasitic activity against Trypanosoma brucei brucei S427 injected in Sprague-Dawley rat assessed as cure by measuring reduction in parasitemia at 100 mg/kg, po twice daily for 4 days by stage I efficacy study. The series is classed as functional, organism-based. Particulars: time 4.0 day.
Series [31] in a line: Metabolic stability in human liver microsomes assessed as intrinsic clearance by UPLC-MS/MS analysis. The series is classed as ADME.
The nature of series [32]: AUC in Sprague-Dawley rat at 10 mg/kg, po by UPLC-MS/MS analysis. The series is classed as ADME, organism-based. The arrangement: dose 10 mg/kg, route po. The following applies: in vivo. The method, boiled down:
as §3

Series [33] is described as follows: Cmax in NMRI mouse at 100 mg/kg, ip by UPLC-MS/MS analysis. More on the design: dose 100 mg/kg, route ip. The following applies: in vivo. The series is classed as ADME, organism-based.
Series [34] can be described thus: Free Cmax in NMRI mouse at 100 mg/kg, ip by UPLC-MS/MS analysis. The following applies: in vivo. It is filed as ADME, organism-based.
Series [35] can be described thus: Free Cmax in Sprague-Dawley rat at 10 mg/kg, po by UPLC-MS/MS analysis. It is filed as ADME, organism-based. The following applies: in vivo.

The source made the active and inactive calls. No cut-off for these calls is given here. A value given as a limit tells only on which side of the number the result lay.

As a reminder, the EC50 is the midpoint of the concentration-response curve. The AUC is concentration integrated over time. Usually fraction unbound stands for free concentration divided by total concentration. The term Cmax denotes the maximum level reached in the sampled fluid or tissue. A word on the Tmax: it is the time at which the peak concentration occurs. Regarding `Nc1nc(NC2CCCCC2)sc1C(=O)c1c(F)cccc1F`, the result (in the series with Trypanosoma brucei [1]; in [9]; in the series on Trypanosoma brucei [24]) was Active. For the same compound, the EC50 with Trypanosoma brucei [2] and in the series on Trypanosoma brucei [3] was 110 nM in each case. For the same compound, the Activity entry in [4] was “Toxic”; in [5], 100%. In addition, the AUC in [6] turned out to be 1000 µg·h/mL; in series [19] it was 5.7 µg·h/mL; in [23] it was 66 µg·h/mL. Besides, the CLH in series [7] was 15 mL/min/g. The fraction unbound in series [8] worked out at 0.0063; in series [20], 0.006. Moreover, the Cmax is 830 ng/mL in series [10], 33 ng/mL in series [11] and 3800 ng/mL in series [17]. Further, the Tmax in [12] was 30 min; in series [13] it was 30 min; in [15] it was 15 min. The results for the Retention_time in series [14] and in [21] were 3.43 min and 3.86 min, respectively. For the same compound, the selectivity ratio in series [16] stood at 11. Moreover, the EC50 at 69 h in series [18] came out at 1200 nM. In addition, in series [22], the Kp was 3.3.

Regarding `CC(C)(O)CC(=O)c1sc(Nc2ccc(F)c(F)c2)nc1N`, the Cmax in series [25] came to 18000 ng/mL; in series [33], 36000 ng/mL. Further, the values for the AUC in series [26] and in series [32] were 1900 µg·h/mL and 470 µg·h/mL, respectively. Further, the figures for the CLH in series [7] and in series [31] were 2.2 mL/min/g and under 0.5 mL/min/g, respectively. Also, the fCmax came to 2600 ng/mL in series [27], 5200 ng/mL in [34] and 195 ng/mL in [35]. Besides, the outcome in [28] and in series [30] was inactive. Also, in series [29], the time of peak concentration (Tmax) was found to be 30 min.

The values above are taken from ChEMBL document CHEMBL5346944, “Development of a 2,4-Diaminothiazole Series for the Treatment of Human African Trypanosomiasis Highlights the Importance of Static-Cidal Screening of Analogues” (J Med Chem, 2023).
